The source of these data is ChEMBL document CHEMBL4138126, “Synthesis, antiproliferative, anti-tubulin activity, and docking study of new 1,2,4-triazoles as potential combretastatin analogues” (Eur J Med Chem, 2017).

Usually IC50 stands for the concentration that gives 50% inhibition. Usually inhibition stands for how much of the control response was suppressed.

SMILES strings stand for the structures.

In one assay the test system is HL-60. The assay can be described thus: Cytotoxicity in human HL60 cells assessed as reduction in cell viability incubated for 48 hrs by MTT assay. It is filed as functional, cell-based. Conditions: HL-60, 48 h. In a few lines:
(§1)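 HepG2 and HL60 (ATCC) grown in DMEM with 10% FBS, 2 mM L-glutamine, penicillin/streptomycin, amphotericin B at 37 °C, 5% CO2. Samples dissolved in DMSO, diluted thousandfold in assay. Cells seeded in serum-free medium, treated with serial concentrations 48 h; MTT 4 h, formazan dissolved in acidified isopropanol, A570. Triplicates averaged; viability relative to untreated/vehicle control.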
(In general: Tetrazolium assays rely on reduction of a dye to a coloured formazan, in cell work by metabolically active cells.)

Assay [1] concerns HepG2. The assay is described as follows: Cytotoxicity in human HepG2 cells assessed as reduction in cell viability incubated for 48 hrs by MTT assay. In kind it is functional, cell-based. Conditions: HepG2, 48 h. Put shortly: as §1
In assay [2] the test system is HepG2. The assay can be described thus: Inhibition of beta tubulin polymerisation in human HepG2 cells incubated for 2 hrs using TMB substrate by ELISA relative to untreated control. Details: concentration or dose not given beside the values. The following applies: dose or concentration not given here. In kind it is cell-based. For orientation: ELISA stands for enzyme-linked immunosorbent assay.

A short description of assay [3]: Inhibition of beta tubulin polymerisation in human HepG2 cells incubated for 2 hrs using TMB substrate by ELISA. It is filed as cell-based. The following applies: HepG2, 2 h.

As to `COc1cccc(CNC(=O)c2nc(-c3cc(OC)c(OC)c(OC)c3)n(-c3cccc(OC)c3)n2)c1`, the IC50 in the assay with HL-60 was greater than 100 µM; with HepG2 [1], 0.9 µM.

As for `COc1cccc(-n2nc(C(=O)Nc3ccc(OC)c(OC)c3)nc2-c2cc(OC)c(OC)c(OC)c2)c1`, the figures for the half-maximal inhibitory concentration (IC50) with HL-60 and in the assay with HepG2 [1] were 14.2 µM and 32.5 µM, respectively.

Take `COc1ccc(/C=C\c2cc(OC)c(OC)c(OC)c2)cc1O` [COMBRETASTATIN A4]: the inhibition in the assay with HepG2 [2] amounted to 72.3%. Besides, the IC50 with HL-60 came to 0.56 µM; in assay [3], 2.4 µM; in the assay with HepG2 [1], 2.41 µM.

Turning to `COc1cccc(-n2nc(C(=O)Nc3ccccc3OC)nc2-c2cc(OC)c(OC)c(OC)c2)c1`, the IC50 in the assay with HL-60 and in the assay on HepG2 [1] was 29.9 µM throughout.

In the case of `COc1cccc(-n2nc(C(=O)Nc3cc(F)cc(F)c3)nc2-c2cc(OC)c(OC)c(OC)c2)c1`, the inhibition in the assay on HepG2 [2] amounted to 65.2%. In addition, the IC50 in the assay on HL-60 was determined as 54.2 µM; in assay [3] it was 1.3 µM; with HepG2 [1] it was 1.38 µM.

With `CCOc1ccc(NC(=O)c2nc(-c3cc(OC)c(OC)c(OC)c3)n(-c3ccc(OCC)cc3)n2)cc1`, the half-inhibitory concentration (IC50) is 6 µM in the assay on HL-60 and 29.8 µM with HepG2 [1].

For `CCOc1ccc(NC(=O)c2nc(-c3cc(OC)c(OC)c(OC)c3)n(-c3cccc(OC)c3)n2)cc1`, the 50% inhibitory concentration (IC50) in the assay on HL-60 was 14.5 µM; in the assay on HepG2 [1], 8.75 µM.

With `COc1cccc(NC(=O)c2nc(-c3cc(OC)c(OC)c(OC)c3)n(-c3cccc(OC)c3)n2)c1`, the half-maximal inhibitory concentration (IC50) with HL-60 and in the assay on HepG2 [1] was 15.3 µM throughout.

As for `COc1cccc(-n2nc(C(=O)Nc3ccc(F)c(F)c3)nc2-c2cc(OC)c(OC)c(OC)c2)c1`, the IC50 in the assay with HL-60 stood at 31.3 µM; with HepG2 [1], 11 µM.

As for `COc1cccc(-n2nc(C(=O)Nc3ccc(F)c(F)c3F)nc2-c2cc(OC)c(OC)c(OC)c2)c1`, the figures for the IC50 in the assay with HL-60 and in the assay with HepG2 [1] were 27.2 µM and 16.3 µM, respectively.

Regarding `CCOc1ccc(-n2nc(C(=O)Nc3ccc(OC)c(OC)c3)nc2-c2cc(OC)c(OC)c(OC)c2)cc1`, the IC50 in the assay on HL-60 was 4.3 µM; with HepG2 [1] it was 32.8 µM.

Regarding `COc1cccc(-n2nc(C(=O)Nc3cc(OC)c(OC)c(OC)c3)nc2-c2cc(OC)c(OC)c(OC)c2)c1`, the IC50 with HL-60 turned out to be 6.02 µM; in the assay with HepG2 [1], 8.51 µM.
